Test results published in paper PMC10888821 (bioRxiv, 2024).
The star is where a group is joined. K(dnp) = lysine 2,4-dinitrophenyl (Nε-2,4-dinitrophenyl-lysine); Mca = COc1ccc2c(CC(=O)*)cc(=O)oc2c1

Assays:
[1] = system: 20S proteasome of three Schistosoma species; experiment: Cross-species inhibition profile of schistosome lysates; assay type: biochemical, S. mansoni, S. haematobium, S. japonicum; conditions: lysates pre-incubated with 500 nM
Outline: (§1)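 Extracts of S. haematobium (0.625 μg/μL), S. japonicum and S. mansoni (1.25 μg/μL each) were enriched by ammonium sulfate precipitation. Proteasome amount was normalized by labelling with 2 μM Me4BodipyFL-Ahx3Leu3VS (37°C, 3 h) and in-gel fluorescence. Extracts were preincubated 1 h with test compound (0.125% DMSO vehicle), then mixed with an equal volume of 20 μM β1/β2 mca substrate or 40 μM Z-FNKL-amc. Buffer: 100 mM Tris pH 7.5, 50 μM E-64, 1 mM AEBSF, 2 μM pepstatin, 0.03% SDS. Triplicate wells at 24°C.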

Sm20S β1 subunit [2] = biological target: T1, Sm20S β1 subunit (Schistosoma mansoni, UniProt G4V926); experiment: Inhibition of single-step enriched Sm20S, β1 substrate; assay type: biochemical
T1 sequence (G4V926 26-225): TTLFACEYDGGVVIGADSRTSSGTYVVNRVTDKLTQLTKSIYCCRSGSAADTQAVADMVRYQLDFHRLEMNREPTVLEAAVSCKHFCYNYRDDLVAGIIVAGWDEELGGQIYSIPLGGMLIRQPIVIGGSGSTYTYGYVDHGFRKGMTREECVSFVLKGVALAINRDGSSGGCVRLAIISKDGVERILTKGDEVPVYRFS
Outline: (§2)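 Sm20S was single-step enriched: worm lysate in Tris/E-64 pH 7.5, ammonium sulfate precipitation at 30 and 60% saturation, then 100 kDa concentration. Assay buffer contained pepstatin, E-64 and AEBSF. Substrates were mca-VDQMDGW-K(dnp)-NH2 (β1), mca-FnKRR-K(dnp)-NH2 (β2) and FNKL-amc (β5), tested across test compound concentrations. Reads were at ex/em 320/400 (mca) or 340/460 (amc). Technical triplicates.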

Sm20S β5 subunit [3] = biological target: T2, Sm20S β5 subunit (Schistosoma mansoni, UniProt A0A5K4F079); experiment: Inhibition of single-step enriched Sm20S, β5 substrate; assay type: biochemical
T2 sequence (A0A5K4F079 63-264): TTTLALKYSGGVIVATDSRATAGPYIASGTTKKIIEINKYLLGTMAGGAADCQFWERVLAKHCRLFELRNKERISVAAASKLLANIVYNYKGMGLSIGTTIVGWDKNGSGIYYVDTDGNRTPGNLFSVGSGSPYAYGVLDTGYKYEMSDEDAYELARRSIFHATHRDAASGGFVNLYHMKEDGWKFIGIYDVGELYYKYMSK
Outline: as §2

Sm20S β1 subunit [4] = biological target: T1, Sm20S β1 subunit; experiment: Dose-response assay of purified Sm20S with Z-LLE-amc; assay type: biochemical
Outline: (§3)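 Purified Sm20S was obtained from adult S. mansoni worms by ammonium sulfate precipitation, gel filtration and DEAE anion exchange. It was preincubated 15 min with test compound (20 μM to 9 nM, or 740 nM to 0.3 nM), then given 10 μM substrate: Suc-LLVY-amc (β5), Z-LLE-amc (β1) or Z-LRR-amc (β2). Maximum velocity over 8 sequential readings (RFU/sec) was normalized to 0.1% DMSO. Technical triplicates.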

Sm20S β5 subunit [5] = biological target: T2, Sm20S β5 subunit; experiment: Dose-response assay of purified Sm20S with Suc-LLVY-amc; assay type: biochemical; conditions: 500 nM inhibitor
Outline: as §3

Sm20S β1 [6] = experiment: Inhibition of Sm20S hydrolysis of mca-VDQMDGW-K; assay type: biochemical, Schistosoma mansoni
Sm20S β2 subunit [7] = biological target: T3, Sm20S β2 subunit (Schistosoma mansoni, UniProt G4VSW3); experiment: Inhibition of single-step enriched Sm20S, β2 substrate; assay type: biochemical
T3 sequence (G4VSW3 39-281): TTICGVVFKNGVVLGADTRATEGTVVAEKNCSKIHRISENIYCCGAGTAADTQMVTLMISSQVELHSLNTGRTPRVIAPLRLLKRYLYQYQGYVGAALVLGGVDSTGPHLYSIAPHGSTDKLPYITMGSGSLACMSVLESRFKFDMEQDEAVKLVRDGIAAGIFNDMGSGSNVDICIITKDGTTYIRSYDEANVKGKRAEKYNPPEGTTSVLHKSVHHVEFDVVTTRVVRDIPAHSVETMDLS
T3 sequence (UPI0001A6248C 1-194 partner): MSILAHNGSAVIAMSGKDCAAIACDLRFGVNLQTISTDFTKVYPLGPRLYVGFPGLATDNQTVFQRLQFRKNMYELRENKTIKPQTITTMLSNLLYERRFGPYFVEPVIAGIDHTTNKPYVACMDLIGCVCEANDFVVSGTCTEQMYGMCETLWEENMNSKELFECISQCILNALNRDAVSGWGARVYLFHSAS
Outline: as §2

Sm20S β2 subunit [8] = biological target: T3, Sm20S β2 subunit; experiment: Dose-response assay of purified Sm20S with Z-LRR-amc; assay type: biochemical; conditions: read-out: inhibition of β2 subunit activity
Outline: as §3

Sm20S β2 = experiment: Sm20S pre-incubated with 10 μM inhibitor, assayed with mca-FnKRR-K; assay type: biochemical, Schistosoma mansoni; conditions: extended pre-incubation with 10 μM inhibitor
Outline: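 Sm20S was pre-incubated with test compound, then assayed with mca-FnKRR-K(dnp) and Z-LRR-amc. Fluorescence was read at 24°C: ex/em 320/400 nm (mca) and 360/460 nm (amc). Technical triplicates.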

[9] = system: 20S proteasome β5 subunit of three Schistosoma species; experiment: Proteasome inhibition in three Schistosoma species, β5 substrate; assay type: biochemical, S. mansoni, S. haematobium, S. japonicum
Outline: as §1

[10] = system: 20S proteasome β1 subunit of three Schistosoma species; experiment: Proteasome inhibition in three Schistosoma species, β1 substrate; assay type: biochemical, S. mansoni, S. haematobium, S. japonicum; conditions: 500 nM, single-step enriched 20S, across the three species
Outline: as §1

[11] = system: 20S proteasome β2 subunit of three Schistosoma species; experiment: Proteasome inhibition in three Schistosoma species, β2 substrate; assay type: biochemical, S. mansoni, S. haematobium, S. japonicum
Outline: as §1

Sj20S β1 = experiment: Proteasome inhibition in enriched extract, β1 substrate, S. japonicum; assay type: biochemical; conditions: 1 μM
Outline: as §1

Sh20S β1 = experiment: Proteasome inhibition in enriched extract, β1 substrate, S. haematobium; assay type: biochemical; conditions: 1 μM
Outline: as §1

Sm20S β1 [12] = experiment: Proteasome inhibition in enriched extract, β1 substrate, S. mansoni; assay type: biochemical; conditions: 1 μM
Outline: as §1

Sm20S β5 subunit [13] = biological target: T2, Sm20S β5 subunit; experiment: Substrate hydrolysis by purified Sm20S, β5 substrates; assay type: biochemical
Outline: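 Purified Sm20S (10 nM) was incubated with 2-fold serial dilutions of Ac-FNKL-amc or Suc-LLVY-amc. Hydrolysis was monitored at 24°C (ex/em 360/460 nm) and activity was compared as a function of substrate concentration. Technical triplicates.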

Sm20S β1 [14] = experiment: Substrate hydrolysis by purified Sm20S, β1 substrates; assay type: biochemical, Schistosoma mansoni; conditions: between 16 and 250 μM substrate
[15] = 500 nM, single-step enriched 20S, across the three species

In the case of `CC(C)C[C@H](NC(=O)[C@H](Cc1ccccc1)NC(=O)c1cnccn1)B(O)O` [BTZ, bortezomib], the “cross-species subunit inhibition profile” value [1] is reported as “preferentially inhibited β1 and β5”, the IC50 (Sm20S β1 subunit [2]) is reported as 49.84 ± 0.24 nM and the IC50 (Sm20S β5 subunit [3]) is reported as 18 ± 2.05 nM. The “inhibition of β1 subunit activity” value (Sm20S β1 subunit [4]; 500 nM inhibitor, Z-LLE-amc) was “completely inactivated”, the “inhibition of β5 subunit activity” value (Sm20S β5 subunit [5]) was “completely inactivated” and the “inhibition of mca-VDQMDGW-K(dnp) hydrolysis by Sm20S” value (Sm20S β1 [6]) was “inhibited”. For the same compound, the “IC50 using the β2 substrate” value (Sm20S β2 subunit [7]; single-step enriched Sm20S, β2 substrate) was “did not inhibit”, the inhibition at 0.5 µM (Sm20S β2 subunit [8]) was about 35% and the “effect on Sm20S β2 activity” value (Sm20S β2) was “only partially inhibited”.
With `CC(C)C[C@H](NC(=O)[C@H](CCc1ccccc1)NC(=O)CN1CCOCC1)C(=O)N[C@@H](Cc1ccccc1)C(=O)N[C@@H](CC(C)C)C(=O)[C@@]1(C)CO1` [CFZ, carfilzomib] the “cross-species subunit inhibition profile” value [1] was “inhibited β5 and β2 more than β1”, the “IC50 for the β1 subunit” value (Sm20S β1 subunit [2]; single-step enriched Sm20S, β1 substrate) was “not inhibitory” and the IC50 (Sm20S β5 subunit [3]) was 2.5 ± 0.51 nM. For the same compound, the inhibition at 0.5 µM (Sm20S β1 subunit [4]; read-out: inhibition of β1 subunit activity) was about 40%, the “inhibition of β5 subunit activity” value (Sm20S β5 subunit [5]) was “completely inhibited” and the IC50 (Sm20S β2 subunit [7]) was 288 ± 90 nM. For the same compound, the inhibition at 0.5 µM (Sm20S β2 subunit [8]) was about 40% and the “effect on Sm20S β2 activity” value (Sm20S β2) was “inactivated”.
In the case of `C[C@@]12OC(=O)[C@]1([C@@H](O)[C@@H]1C=CCCC1)NC(=O)[C@@H]2CCCl` [MZB, marizomib], the “reduction of β5 activity” value [9, 15] is reported as “complete inactivation”, the “reduction of β1 activity” value [10] is reported as 61 to 34% and the “reduction of β2 activity” value [11, 15] is reported as 66 to 48%.
In the case of `CCCCCC(=O)N[C@@H](Cc1c[nH]c2ccccc12)C(=O)N[C@@H](Cc1c[nH]c2ccccc12)C(=O)N[C@@H](Cc1ccccc1)C(=O)[C@@]1(C)CO1` [carmaphycin-17], the “reduction of Sj20S β1 activity” value (Sj20S β1) is reported as 47%, the “decrease of Sh20S β1 activity” value (Sh20S β1) is reported as 20% and the “inhibition of β5 subunits” value ([9]; 1 μM, three species) is reported as “complete inhibition”. The “decrease of Sm20S β1 activity” value (Sm20S β1 [12]) was 20% and the “inhibition of β2 subunits” value ([11]; 1 μM, three species) was ~ 60%.
Ac-FNKL-amc was tested, and the “substrate concentration of maximal cleavage activity” value (Sm20S β5 subunit [13]) was 25 µM and the “cleavage rate relative to Suc-LLVY-amc” value (Sm20S β5 subunit [13]; 25 μM substrate) was “~ four-fold”.
With “mca-VDQMDGW-K(dnp)-NH2 (Mca-VDQMDGW-{K(dnp)-NH2}) [VDQMD*GW]” the “cleavage efficiency relative to LLE-amc” value (Sm20S β1 [14]) was ~ 2 fold.
